ChEMBL document CHEMBL1212890, “Synthesis and biological evaluation of tetracyclic fluoroquinolones as antibacterial and anticancer agents” (Bioorg Med Chem, 2010)
Values after ≈ are worked out from the molar mass of the structure shown. Active and inactive are the calls of the source. The rule behind the calls is not given here.

How the values were obtained:
MCF7 [1] = experiment: Cytotoxicity against human MCF7 cells after 72 hrs by MTT assay; type: functional, cell-based; conditions: MCF7, 72 h
Method in brief: (§1)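 Cells kept in medium with 2 mM glutamine and 10% FBS at 37 °C, 5% CO2. Compounds dissolved in DMSO just before addition (final ≤0.1% v/v; same solvent in controls). After 72 h exposure, viability read by MTT. Triplicates, ≥3 independent experiments. Dose–response fitted with single or double Hill functions; IC50 extrapolated from curves.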

A549 = experiment: Cytotoxicity against human A549 cells after 72 hrs by MTT assay; type: functional, cell-based; conditions: A549, 72 h; method in brief: as §1
[2] = Cytotoxicity against human HDF after 72 hrs by MTT assay; type: cell-based; method in brief: as §1
Staphylococcus aureus [3] = experiment: Antimicrobial activity against quinolone and penicillin-resistant Staphylococcus aureus SAR72 after 24 hrs by broth microdilution method; type: functional
Method in brief: (§2)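 Broth dilution in Mueller Hinton Broth; compounds dissolved in DMSO and diluted in growth medium. […] Drug-free tubes served as growth controls and organism-free tubes as purity controls, with solvent-only controls included. Ciprofloxacin, levofloxacin, moxifloxacin and gemifloxacin were the reference drugs.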

Bacillus subtilis = experiment: Antimicrobial activity against Bacillus subtilis ATCC 6633 after 24 hrs by broth microdilution method; type: functional; conditions: ATCC 6633, 24 h
Method in brief: (§3)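 Broth dilution method. H. influenzae grown in Haemophilus Test Medium, other bacteria in Mueller Hinton Broth. Compounds dissolved in DMSO and diluted in growth medium. Incubated 24 h at 37 °C. MIC is the lowest concentration inhibiting reproduction of the organism. Drug-free tubes served as growth controls, organism-free tubes as purity controls, and solvent-only tubes as controls.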

Staphylococcus aureus [4] = experiment: Antimicrobial activity against Staphylococcus aureus ATCC 6538 after 24 hrs by broth microdilution method; type: functional; conditions: ATCC 6538, 24 h; method in brief: as §3
[5] = system: Staphylococcus epidermidis; experiment: Antimicrobial activity against Staphylococcus epidermidis ATCC 12228 after 24 hrs by broth microdilution method; type: functional; conditions: ATCC 12228, 24 h; method in brief: as §3
Staphylococcus aureus [6] = experiment: Antimicrobial activity against quinolone and penicillin-resistant Staphylococcus aureus SAR4790 after 24 hrs by broth microdilution method; type: functional; method in brief: as §2
[7] = system: Staphylococcus epidermidis; experiment: Antimicrobial activity against quinolone and penicillin-resistant Staphylococcus epidermidis SER after 24 hrs by broth microdilution method; type: functional; method in brief: as §2
Acinetobacter baumannii [8] = experiment: Antimicrobial activity against Acinetobacter baumannii ATCC 19606 after 24 hrs by broth microdilution method; type: functional; conditions: ATCC 19606, 24 h; method in brief: as §3
Acinetobacter baumannii [9] = experiment: Antimicrobial activity against quinolone and penicillin-resistant Acinetobacter baumannii after 24 hrs by broth microdilution method; type: functional; method in brief: as §2
Escherichia coli [10] = experiment: Antimicrobial activity against quinolone and penicillin-resistant Escherichia coli after 24 hrs by broth microdilution method; type: functional; method in brief: as §2
Haemophilus influenzae = experiment: Antimicrobial activity against Haemophilus influenzae ATCC 19418 after 24 hrs by broth microdilution method; type: functional; conditions: ATCC 19418, 24 h; method in brief: as §3
Pseudomonas aeruginosa [11] = experiment: Antimicrobial activity against Pseudomonas aeruginosa ATCC 9027 after 24 hrs by broth microdilution method; type: functional; conditions: ATCC 9027, 24 h; method in brief: as §3
Pseudomonas aeruginosa [12] = experiment: Antimicrobial activity against quinolone and penicillin-resistant Pseudomonas aeruginosa after 24 hrs by broth microdilution method; type: functional; method in brief: as §2
Escherichia coli [13] = experiment: Antimicrobial activity against Escherichia coli ATCC 8739 after 24 hrs by broth microdilution method; type: functional; conditions: ATCC 8739, 24 h; method in brief: as §3
[14] = Inhibition of Escherichia coli DNA gyrase-mediated supercoiling of pBR322 using bromothymol blue by electrophoresis
Method in brief: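 E. coli gyrase supercoiling of relaxed pBR322 in 35 mM Tris–HCl pH 7.5, 24 mM KCl, 4 mM MgCl2, 2 mM DTT, 1.8 mM spermidine, 1 mM ATP, 6.5% glycerol, 0.1 mg/mL albumin. Incubated 30 min at 37 °C, stopped with chloroform/isoamyl alcohol, run on 1% agarose and gel-quantitated. IC50 is the concentration halving supercoiling versus drug-free control. ≥3 independent experiments.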

[15] = Inhibition of Escherichia coli DNA topoisomerase-4-mediated decatenation of kinetoplast DNA by electrophoresis
MCF7 [16] = experiment: Induction of cell death in human MCF7 cells at 5 uM after 48 hrs using Hoechst 33342/PI staining by microscopy; type: functional, cell-based
Method in brief: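 MCF-7 cells exposed to compound for 48 h, then stained with Hoechst 33342/PI. Cell death quantified by fluorescence microscopy as percent values. Means of three separate experiments.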

MCF7 [17] = experiment: Induction of apoptosis in human MCF7 cells assessed as p53 accumulation after 24 hrs by Western blotting
MCF7 [18] = experiment: Induction of apoptosis in human MCF7 cells assessed as caspase-7 activation at 5 uM after 24 hrs by Western blotting

| Compound | IC50 (MCF7 [1]) [nM] | IC50 (A549) [µM] | IC50 [2] [µM] | MIC (Staphylococcus aureus [3]; SAR72, 24 h) [µg/mL] | MIC (Bacillus subtilis) [µg/mL] | MIC (Staphylococcus aureus [4]) [µg/mL] | MIC [5] [µg/mL] | MIC (Staphylococcus aureus [6]; SAR4790, 24 h) [µg/mL] | MIC [7] | MIC (Acinetobacter baumannii [8]) [µg/mL] | MIC (Acinetobacter baumannii [9]) | MIC (Escherichia coli [10]) | MIC (Haemophilus influenzae) [µg/mL] | MIC (Pseudomonas aeruginosa [11]) [µg/mL] | MIC (Pseudomonas aeruginosa [12]) | MIC (Escherichia coli [13]) [µg/mL] | IC50 [14] [µg/mL] | IC50 [15] [µg/mL] | also measured |
| --- | --- | --- | --- | --- | --- | --- | --- | --- | --- | --- | --- | --- | --- | --- | --- | --- | --- | --- | --- |
| Cc1c2ccncc2c(C)c2c1[nH]c1ccccc12 [ELLIPTECINE] | 1600 | 3.4 | > 10 | – | – | – | – | – | – | – | – | – | – | – | – | – | – | – | – |
| C[C@H]1COc2c(N3CCN(C)CC3)c(F)cc3c(=O)c(C(=O)O)cn1c23.C[C@H]1COc2c(N3CCN(C)CC3)c(F)cc3c(=O)c(C(=O)O)cn1c23.O [LEVOFLOXACIN] | – | – | – | 25 | 0.03 | 0.07 | 0.15 | 100 | > 100 µg/mL | 0.15 | > 100 µg/mL | 25 µg/mL | 0.15 | 0.3 | 50 µg/mL | – | – | – | – |
| COc1c(N2C[C@@H]3CCCN[C@@H]3C2)c(F)cc2c(=O)c(C(=O)O)cn(C3CC3)c12 [MOXIFLOXACIN] | – | – | – | 12 (≈ 29.9 µM) | 0.015 (≈ 0.0374 µM) | 0.03 (≈ 0.0747 µM) | 0.07 (≈ 0.174 µM) | 50 (≈ 125 µM) | 50 µg/mL (≈ 125 µM) | 0.15 (≈ 0.374 µM) | 50 µg/mL (≈ 125 µM) | – | 0.03 (≈ 0.0747 µM) | 0.7 (≈ 1.74 µM) | > 100 µg/mL | 0.03 (≈ 0.0747 µM) | 0.85 (≈ 2.12 µM) | 5 (≈ 12.5 µM) | – |
| O=C(O)c1cn(C2CC2)c2c(cc(F)c3c4ccc(F)cc4[nH]c32)c1=O | 800 | 3.5 | > 10 | 1.5 (≈ 4.23 µM) | 0.003 (≈ 0.00847 µM) | 0.07 (≈ 0.198 µM) | 0.07 (≈ 0.198 µM) | > 100 | 3 µg/mL (≈ 8.47 µM) | 12 (≈ 33.9 µM) | > 100 µg/mL | > 100 µg/mL | 0.15 (≈ 0.423 µM) | > 100 | inactive | 25 (≈ 70.6 µM) | 1.8 (≈ 5.08 µM) | 28 (≈ 79 µM) | Activity (MCF7 [16]): Active; Activity (MCF7 [17]): Active; Activity (MCF7 [18]): Active |
| Cc1ccc2c(c1)[nH]c1c2c(F)cc2c(=O)c(C(=O)O)cn(C3CC3)c21 | > 10000 | > 10 | > 10 | – | 0.07 (≈ 0.2 µM) | > 100 | > 100 | – | inactive | > 100 | inactive | inactive | > 100 | > 100 | inactive | > 100 | 3 (≈ 8.56 µM) | > 300 | MIC (Staphylococcus aureus [3]): inactive; MIC (Staphylococcus aureus [6]): inactive |
| COc1c(C)cc2c([nH]c3c2c(F)cc2c(=O)c(C(=O)O)cn(C4CC4)c23)c1C | 1700 | 3 | > 10 | > 100 | 0.07 (≈ 0.177 µM) | 6 (≈ 15.2 µM) | 25 (≈ 63.4 µM) | > 100 | > 100 µg/mL | > 100 | inactive | inactive | 6 (≈ 15.2 µM) | > 100 | inactive | > 100 | > 30 | 31 (≈ 78.6 µM) | – |
| O=C(O)c1cn(C2CC2)c2c(cc(F)c3c2[nH]c2ccsc23)c1=O | 4400 | 6.4 | > 10 | 12 (≈ 35.1 µM) | 0.003 (≈ 0.00876 µM) | 0.03 (≈ 0.0876 µM) | 0.03 (≈ 0.0876 µM) | > 100 | 50 µg/mL (≈ 146 µM) | 3 (≈ 8.76 µM) | > 100 µg/mL | > 100 µg/mL | 0.015 (≈ 0.0438 µM) | 50 (≈ 146 µM) | > 100 µg/mL | 1.5 (≈ 4.38 µM) | 1.1 (≈ 3.21 µM) | 100 (≈ 292 µM) | – |
| O=C(O)c1cn(C2CC2)c2cc(N3CCNCC3)c(F)cc2c1=O [CIPROFLOXACIN] | – | – | – | 100 (≈ 302 µM) | 0.03 (≈ 0.0905 µM) | 0.3 (≈ 0.905 µM) | 0.07 (≈ 0.211 µM) | > 100 | 100 µg/mL (≈ 302 µM) | 0.7 (≈ 2.11 µM) | > 100 µg/mL | – | 0.15 (≈ 0.453 µM) | 0.07 (≈ 0.211 µM) | – | – | 0.34 (≈ 1.03 µM) | 4.6 (≈ 13.9 µM) | – |
| O=C(O)c1cn(C2CC2)c2c(cc(F)c3c4ccccc4[nH]c32)c1=O | 3600 | 6.4 | > 10 | 12 (≈ 35.7 µM) | 0.015 (≈ 0.0446 µM) | 0.3 (≈ 0.892 µM) | 0.15 (≈ 0.446 µM) | > 100 | > 100 µg/mL | 12 (≈ 35.7 µM) | > 100 µg/mL | > 100 µg/mL | 0.03 (≈ 0.0892 µM) | > 100 | inactive | 50 (≈ 149 µM) | 1.7 (≈ 5.05 µM) | 35 (≈ 104 µM) | – |
| CO/N=C1\CN(c2nc3c(cc2F)c(=O)c(C(=O)O)cn3C2CC2)CC1CN (stereo not given) [GEMIFLOXACIN] | – | – | – | 6 (≈ 15.4 µM) | 0.007 (≈ 0.018 µM) | 0.015 (≈ 0.0385 µM) | 0.015 (≈ 0.0385 µM) | 50 (≈ 128 µM) | 50 µg/mL (≈ 128 µM) | 0.3 (≈ 0.77 µM) | 100 µg/mL (≈ 257 µM) | 50 µg/mL (≈ 128 µM) | 0.015 (≈ 0.0385 µM) | 0.07 (≈ 0.18 µM) | > 100 µg/mL | 0.015 (≈ 0.0385 µM) | – | – | – |
| COc1ccc2c(c1)[nH]c1c2c(F)cc2c(=O)c(C(=O)O)cn(C3CC3)c21 | 2400 | 4.9 | > 10 | > 100 | 0.07 (≈ 0.191 µM) | 3 (≈ 8.19 µM) | 3 (≈ 8.19 µM) | > 100 | > 100 µg/mL | 50 (≈ 136 µM) | > 100 µg/mL | inactive | 1.5 (≈ 4.09 µM) | > 100 | inactive | > 100 | 4.8 (≈ 13.1 µM) | 48 (≈ 131 µM) | – |
